# DENV2 CPE: inhibitors of DENV2 cytopathic effect, primary screen, cell-based, plate reader, single concentration; DENV2-infected cells, cytopathic effect rescue; CPE inhibition, % at 9.99 µM; 350,000 tested, 1.7% active; in the data active = CPE inhibition above about 20%, passing the limit was not always enough; inconclusive = no clear call, values can overlap the other calls; tested in BHK-21 cells;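 note: 0% = median of neutral control wells and 100% = median of positive control wells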
# Ecoli rRNA inh: reduced GFP signal of wild-type E. coli, primary screen, bacterial rRNA inhibitor project, GFP/RFP fluorescence, OD600, single point | GFP signal change (wild-type ribosome), % (concentration not given with the values) | E. coli WT GFP vs humanized-ribosome RFP mutants, 24 h; active compounds read low; DMSO median 0, no signal -100 | AID 720706, 2013 | 350,000 tested, 1.6% active;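 active = significant combined selectivity score with lowered wild-type GFP, culture density cut under 30%, mutant RFP and density less affected; inactive = any of these conditions unmet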
# HIV Env fusion: inhibitors of HIV-1 Env-driven cell-cell fusion, primary screen, HeLa-JRFL effector, CEM21 target cells, luciferase | AID 651610, 2012 | inhibition, % at 12.3 µM | 360,000 tested, 1.1% active;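 active = mean replicate inhibition score of at least 50 and every replicate individually at or above 50; inconclusive = only one of the two criteria met; inactive = mean below 50 and not all replicates reaching 50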;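 note: 0% = plate neutral controls and 100% = maraviroc near 300 nM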
# FN deposition inh: inhibitors of fibronectin matrix deposition, primary screen, AH1F cells, Alexa488-fibronectin fluorescence, plate reader; AH1F fibroblasts, overnight; inhibition, % at 12.6 µM; 350,000 tested, 0.086% active; AID 743247, 2014;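 active = mean inhibition across replicates of 30% or more, regardless of how many single replicates reach that level; inconclusive = mean under 30% yet at least half of replicates reach 30%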;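 note: positive control wells lacked labelled fibronectin entirely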
#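 Material: AH1F fibroblast monolayer depositing Alexa488-labelled fibronectin into matrix / Amount: 10000 AH1F cells per well / Signal: fluorescence 485/525 nm / Medium: DMEM, 2% serum / Compound: single dose, pinned / Incubation: 1 h cell adhesion before compound, then overnight fibronectin incubation / Reagent: Alexa488-FN, 24 nM final / Read-out: inhibition of fibronectin deposition signal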
# PglD inh: C. jejuni PglD acetyltransferase inhibitors, primary screen, biochemical, DTNB colorimetric, single point; 360,000 tested, 0.098% active; inhibition, % at 12.5 µM; UDP-N-acetylbacillosamine N-acetyltransferase PglD (Campylobacter jejuni); purified PglD enzyme, DTNB colorimetric CoA detection; in the data active = inhibition above about 16%, passing the limit was not always enough; inconclusive = no clear call, values can overlap the other calls
# PGC1a acetyl inh: inhibitors of PGC1a acetylation signal, primary screen, cell-based, U2OS, AlphaScreen, inhibitor mode; AlphaScreen anti-acetyl-lysine; with virally co-expressed GCN5 acetyltransferase; inhibition, % at 15.6 µM; 350,000 tested, 0.17% active;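 active = every replicate shows inhibition of at least 40%; inconclusive = mean inhibition at least 40% but some replicate below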;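 note: 0% = neutral control wells and 100% = positive control wells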
# * hit, by the source's call; ? = inconclusive; · = not tested or not shown; ! = repeats disagree; [ ] = remark or other dose. An excerpt weighted towards active compounds, which were near 3.5% of everything screened.
SMILES,DENV2 CPE,Ecoli rRNA inh,HIV Env fusion,FN deposition inh,PglD inh,PGC1a acetyl inh
O=C(N/N=C\c1cccc([N+](=O)[O-])c1O)C1COc2ccccc2O1 (centres undefined),·,·,-30,4,-7,-75
NS(=O)(=O)c1cccc(NC(=O)CCN2C(=O)C3CCCCC3C2=O)c1 (centres undefined),5,24,-6,33*,-1,12
CCN(c1cccc(C)c1)S(=O)(=O)c1ccc2c(c1)NC(=O)CS2,5,-28,7,5,-6,-13
Cc1ccc(S(=O)(=O)Nc2ccc3c(c2)C(=O)N([C@@H](C)CO)C[C@@H](C)[C@H](CN(C)S(=O)(=O)c2c(C)noc2C)OCCCC[C@@H](C)O3)cc1,2,0,-21[16.7 µM],8,-1,-27
CCN(CC)CCCNC(=S)N1CCN(c2nc3ccccc3n2CC)CC1,41*,-6,-8,-1,-6,-5
C[C@@H]1CN([C@H](C)CO)S(=O)(=O)c2ccc(C#Cc3ccccc3)cc2O[C@@H]1CN(C)C(=O)c1ccccn1,42*,-6,-34[16.7 µM],12,0,-12
Cc1cc2nncn2c2ccccc12,·,·,-355,-14,-3,6
COc1ccc(NC(=O)Nc2ccc3c(c2)C(=O)N([C@@H](C)CO)C[C@@H](C)[C@@H](CN(C)Cc2ccc4c(c2)OCO4)OCCCC[C@H](C)O3)cc1,-7,2,-107[16.7 µM],·,1,-10
O=[N+]([O-])c1ccc(/C=N/N2CCN(Cc3ccccc3)CC2)cc1,-1,-16*,1,0,-1,16
Cc1ccc(-c2nnc(NC(=O)c3ccc([N+](=O)[O-])o3)o2)c(C)c1,8,-3,·,4,5,-6
CC1(C)CC(=O)C=C(c2ccc(COC(=O)C(c3ccccc3)c3ccccc3)cc2)C1=O,54*,9,23,·,-9,-7
CNC[C@@H]1Oc2ccc(NC(=O)NC(C)C)cc2C(=O)N([C@H](C)CO)C[C@H]1C,17,5,-22[16.7 µM],·,-2,1
O=C(c1cccc(Oc2ccc([N+](=O)[O-])cc2)c1)N1CCOCC1,97*,0,11,3,-1,7
CO[C@@H]1CN(C)C(=O)c2ccc(NC(C)=O)cc2OC[C@H](C)N(Cc2ccc(F)cc2)C[C@H]1C,6,-7,·,9,0,10
C[C@H](CO)N1C[C@H](C)[C@@H](CN(C)S(C)(=O)=O)Oc2ncc(C#Cc3ccc(F)cc3)cc2C1=O,-4,0,20[16.7 µM],13,1,-3
CCCCCCCCN1C(=O)[C@H](CC(=O)NCc2ccc(OC)c(OC)c2)C[C@@]2(C(=O)OC)CC(C)(C)CC=C12,5,0,46,20,·,·
COc1ccc2c(c1)c([C@@H]1[C@H](C)[C@H]3CCCC[C@H]3CN1S(=O)(=O)c1ccc(C)cc1)cn2C,-14,3,2,4,1,·
COC(=O)c1nn(-c2ccccc2)c(Sc2ccc(Br)cc2)c1/C=N/O,·,-20*,·,·,4,·
CC(C)CC#Cc1ccc2c(c1)O[C@@H](CN(C)S(=O)(=O)c1ccc(F)cc1)[C@@H](C)CN([C@@H](C)CO)S2(=O)=O,·,0,44[16.7 µM],-2,·,-13
CC(C)c1ccc(NC(=S)Nc2ccc3cn[nH]c3c2)cc1,·,-46*,0,-1,11,5
CN(C)CC(O)c1ccc(C=Cc2ccc(Cl)cc2)cc1 (centres undefined),-3,-16,-50,2,3,51*
CC(C)(C)OC(=O)C[C@H]1C/C=C\C[C@H](CC(=O)N[C@@H](CO)Cc2ccccc2)C(=O)N[C@H](C(C)(C)C)COC1=O,63*,2,-17,3,0,·
C[C@@H]1CN([C@H](C)CO)S(=O)(=O)c2ccc(C#CCN(C)C)cc2O[C@@H]1CN(C)S(C)(=O)=O,-6,4,0[16.7 µM],·,0,-16
CCOc1cc(/C=C2\CN(C)C/C(=C\c3ccc(O)c(OCC)c3)C2=O)ccc1O,14,-32,-310,7,-8,53*
O=C(NC(=S)Nc1cccc2cc(O)ccc12)c1ccco1,44*,-12,-21,1,1,2
SMILES,DENV2 CPE,Ecoli rRNA inh,HIV Env fusion,FN deposition inh,PglD inh,PGC1a acetyl inh
CC(=O)Nc1ccc(-c2ccnc3c2CC(C(=O)Nc2ccccc2)O3)cc1 (centres undefined),56*,3,-46,20,1,-10
COc1ccc(Cl)cc1NC(=O)Nc1cccc([N+](=O)[O-])c1C,·,-32*,·,·,4,·
C[C@@H]1CN([C@H](C)CO)C(=O)c2cc(NS(=O)(=O)c3ccc(F)cc3)ccc2O[C@H]1CN(C)S(=O)(=O)c1cn(C)cn1,12,3,-4[16.7 µM],·,·,-9
COCC(=O)Nc1ccc2c(c1)OC[C@H](C)N(CC1CCCCC1)C[C@H](C)[C@H](OC)CN(C)C2=O,-1,3,·,-3,-2,-9
C=CC[n+]1c(-c2ccc(OCC)cc2)csc1NNC(=O)Nc1ccccc1,·,·,61*,-25,·,-8
COc1ccc([C@@H]2CC=C(C(=O)O)[C@H](c3ccccc3)N2S(=O)(=O)c2ccc(C)cc2)cc1OC,49*,-5,5,-1,6,·
COC(=O)[C@]12C[C@H](CC(=O)NCCCN3CCCC3=O)C(=O)N(CCC3=CCCCC3)C1=C[C@H](C(C)(C)C)O[C@@H]2C,-2,-8,45,-13,·,·
COc1ccc(-c2csc(C(O)c3cccc(OC)c3)n2)cc1 (centres undefined),52*,1,19,6,-1,3
CC=Cc1ccc2n(c1=O)C[C@@H]1[C@@H](CO)[C@H](C(=O)NCC3CCCCC3)[C@H]2N1C(=O)CC (mixture of isomers),-1,3,·,·,3,·
Cc1[nH]n(-c2cccc3ccccc23)c(=O)c1/C=N/NC(=O)c1cccc([N+](=O)[O-])c1,·,·,59*,1,2,14
COc1ccc(S(=O)(=O)Nc2ccc3c(c2)CC(=O)N([C@H](C)CO)C[C@H](C)[C@@H](CN(C)S(=O)(=O)c2ccc(Cl)cc2)O3)cc1,10,-2,4[16.7 µM],·,2,-2
O=C(Cn1cccn1)N1CCCC(Nc2ccc(F)c(F)c2)C1 (centres undefined),27*,5,8,3,1,-4
N#Cc1ccc(OCC(=O)NNC(=O)C2CCCCC2)cc1,-3,21,1,4,-6,2
Cc1ccc(C(=O)Nc2ccc(NC(=O)c3cccs3)cc2)cc1[N+](=O)[O-],2,12,-67,0,2,-6

# Assay outcomes as filed in PubChem BioAssay.
